Calls of active or inactive are those of the source. The rule behind the calls is not given here.
Assays:
[1] = biological target: Glycogen synthase kinase-3 beta (Homo sapiens, UniProt P49841); assay: Inhibition of GSK3-beta by liquid scintillation counting
Procedure, shortened: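 GSK-3β enzyme incubated with test compound at various concentrations, GS-1 peptide substrate (15 mM as printed), 15 μM ATP plus 0.2 μCi [γ-32P]ATP, in 50 mM Tris pH 7.5, 10 mM MgCl2, 1 mM EGTA, 1 mM EDTA; 20 min at 37 °C. Aliquots spotted on P81 phosphocellulose, washed in 1% phosphoric acid, counted by liquid scintillation.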

Rattus norvegicus [2] = species on record: Rattus norvegicus; assay: Inhibition of rat CAM2 at 10 uM by liquid scintillation counting in presence of [33gammaP]ATP
Procedure, shortened: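 CaM kinase II from rat brain; [γ33-P]ATP plus autocamtide-2 (5 µM); staurosporine reference; labelled autocamtide-2 counted by liquid scintillation; compounds at 10 µM.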

[3] = biological target: D(3) dopamine receptor (Homo sapiens) (UniProt P35462); assay: Displacement of [3H]spiperone from human recombinant dopamine D3 receptor expressed in CHO cells at 10 uM; format: cell-based
Procedure, shortened: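 Human recombinant D3 receptor from CHO cells; [3H]spiperone 0.3 nM as ligand; (+)-buctaclamol reference compound.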

[4] = biological target: Proto-oncogene tyrosine-protein kinase Src (Homo sapiens) (UniProt P12931); assay: Inhibition of Src at 10 uM
Sequence of Proto-oncogene tyrosine-protein kinase Src (Homo sapiens) (P12931 2-536 limits assumed): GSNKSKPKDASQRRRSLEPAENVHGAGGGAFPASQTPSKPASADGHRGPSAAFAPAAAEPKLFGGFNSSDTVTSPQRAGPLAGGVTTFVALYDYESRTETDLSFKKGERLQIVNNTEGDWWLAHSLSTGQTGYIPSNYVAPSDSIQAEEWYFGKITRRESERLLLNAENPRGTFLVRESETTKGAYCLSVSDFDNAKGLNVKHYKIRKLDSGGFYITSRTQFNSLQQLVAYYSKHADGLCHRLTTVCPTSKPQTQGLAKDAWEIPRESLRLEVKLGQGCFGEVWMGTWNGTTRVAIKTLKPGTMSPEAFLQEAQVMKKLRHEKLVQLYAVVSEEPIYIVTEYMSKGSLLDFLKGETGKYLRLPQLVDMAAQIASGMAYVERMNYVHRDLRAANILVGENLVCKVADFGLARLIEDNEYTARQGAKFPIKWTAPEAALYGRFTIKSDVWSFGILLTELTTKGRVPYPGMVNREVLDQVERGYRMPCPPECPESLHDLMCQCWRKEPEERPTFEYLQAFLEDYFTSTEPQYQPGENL

[5] = biological target: D(2) dopamine receptor (Homo sapiens) (UniProt P14416); assay: Displacement of [3H]spiperone from human recombinant dopamine D2 receptor expressed in CHO cells at 10 uM; format: cell-based
Procedure, shortened: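 Human recombinant D2 receptor expressed in CHO cells; [3H]spiperone ligand at 0.3 nM; (+)-buctaclamol as reference compound.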

Bos taurus = species on record: Bos taurus; assay: Inhibition of bovine thymus p56LCK at 10 uM by liquid scintillation counting in presence of [33gammaP]ATP
Procedure, shortened: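 p56lck from bovine thymus; [γ33-P]ATP with polyGT (0.5 mg/mL) substrate; staurosporine reference; liquid scintillation read-out; compounds tested at 10 µM.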

[6] = Displacement of [3H]QNB from muscarinic receptor at 10 uM
[7] = biological target: Tyrosine-protein kinase ABL1 (Mus musculus) (UniProt P00520); assay: Inhibition of mouse recombinant Abl expressed in Escherichia coli at 10 uM by fluorescence polarization
Sequence of Tyrosine-protein kinase ABL1 (Mus musculus) (P00520 whole entry): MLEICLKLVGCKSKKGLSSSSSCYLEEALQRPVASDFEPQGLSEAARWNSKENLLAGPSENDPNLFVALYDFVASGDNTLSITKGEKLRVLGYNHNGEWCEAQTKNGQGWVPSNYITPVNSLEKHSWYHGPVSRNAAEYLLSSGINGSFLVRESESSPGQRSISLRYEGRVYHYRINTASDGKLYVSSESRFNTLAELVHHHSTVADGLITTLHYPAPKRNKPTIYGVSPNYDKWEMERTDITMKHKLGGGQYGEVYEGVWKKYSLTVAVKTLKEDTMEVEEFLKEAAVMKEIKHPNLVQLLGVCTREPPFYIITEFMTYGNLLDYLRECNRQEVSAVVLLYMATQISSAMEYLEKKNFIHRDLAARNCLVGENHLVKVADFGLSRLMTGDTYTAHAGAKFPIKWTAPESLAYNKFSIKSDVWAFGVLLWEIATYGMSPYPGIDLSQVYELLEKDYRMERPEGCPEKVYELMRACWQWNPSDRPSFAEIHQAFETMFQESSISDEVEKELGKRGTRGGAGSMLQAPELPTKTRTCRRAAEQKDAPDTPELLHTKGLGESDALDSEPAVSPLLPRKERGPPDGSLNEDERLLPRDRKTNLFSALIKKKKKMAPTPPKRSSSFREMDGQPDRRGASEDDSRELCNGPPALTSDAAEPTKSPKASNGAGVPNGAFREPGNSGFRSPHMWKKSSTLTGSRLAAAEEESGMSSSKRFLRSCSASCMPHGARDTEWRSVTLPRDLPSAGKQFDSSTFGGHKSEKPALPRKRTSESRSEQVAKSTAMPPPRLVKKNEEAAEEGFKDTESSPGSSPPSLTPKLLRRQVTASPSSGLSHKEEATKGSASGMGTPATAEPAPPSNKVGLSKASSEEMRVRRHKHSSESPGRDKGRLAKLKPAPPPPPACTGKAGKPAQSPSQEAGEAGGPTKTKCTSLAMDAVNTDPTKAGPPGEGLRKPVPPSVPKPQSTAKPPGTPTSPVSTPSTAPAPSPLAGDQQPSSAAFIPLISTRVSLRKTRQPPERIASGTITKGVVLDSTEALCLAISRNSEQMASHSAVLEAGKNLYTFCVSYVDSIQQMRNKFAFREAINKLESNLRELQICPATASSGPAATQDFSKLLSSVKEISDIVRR

Rattus norvegicus [8] = species on record: Rattus norvegicus; assay: Displacement of [3H]AMPA from AMPA receptor in rat cerebral cortex at 10 uM; format: tissue-based
[9] = biological target: Epidermal growth factor receptor (Homo sapiens) (UniProt P00533); assay: Inhibition of EGFR in human A431 at 10 uM by liquid scintillation counting in presence of [33gammaP]ATP
Sequence of Epidermal growth factor receptor (Homo sapiens) (P00533 whole entry): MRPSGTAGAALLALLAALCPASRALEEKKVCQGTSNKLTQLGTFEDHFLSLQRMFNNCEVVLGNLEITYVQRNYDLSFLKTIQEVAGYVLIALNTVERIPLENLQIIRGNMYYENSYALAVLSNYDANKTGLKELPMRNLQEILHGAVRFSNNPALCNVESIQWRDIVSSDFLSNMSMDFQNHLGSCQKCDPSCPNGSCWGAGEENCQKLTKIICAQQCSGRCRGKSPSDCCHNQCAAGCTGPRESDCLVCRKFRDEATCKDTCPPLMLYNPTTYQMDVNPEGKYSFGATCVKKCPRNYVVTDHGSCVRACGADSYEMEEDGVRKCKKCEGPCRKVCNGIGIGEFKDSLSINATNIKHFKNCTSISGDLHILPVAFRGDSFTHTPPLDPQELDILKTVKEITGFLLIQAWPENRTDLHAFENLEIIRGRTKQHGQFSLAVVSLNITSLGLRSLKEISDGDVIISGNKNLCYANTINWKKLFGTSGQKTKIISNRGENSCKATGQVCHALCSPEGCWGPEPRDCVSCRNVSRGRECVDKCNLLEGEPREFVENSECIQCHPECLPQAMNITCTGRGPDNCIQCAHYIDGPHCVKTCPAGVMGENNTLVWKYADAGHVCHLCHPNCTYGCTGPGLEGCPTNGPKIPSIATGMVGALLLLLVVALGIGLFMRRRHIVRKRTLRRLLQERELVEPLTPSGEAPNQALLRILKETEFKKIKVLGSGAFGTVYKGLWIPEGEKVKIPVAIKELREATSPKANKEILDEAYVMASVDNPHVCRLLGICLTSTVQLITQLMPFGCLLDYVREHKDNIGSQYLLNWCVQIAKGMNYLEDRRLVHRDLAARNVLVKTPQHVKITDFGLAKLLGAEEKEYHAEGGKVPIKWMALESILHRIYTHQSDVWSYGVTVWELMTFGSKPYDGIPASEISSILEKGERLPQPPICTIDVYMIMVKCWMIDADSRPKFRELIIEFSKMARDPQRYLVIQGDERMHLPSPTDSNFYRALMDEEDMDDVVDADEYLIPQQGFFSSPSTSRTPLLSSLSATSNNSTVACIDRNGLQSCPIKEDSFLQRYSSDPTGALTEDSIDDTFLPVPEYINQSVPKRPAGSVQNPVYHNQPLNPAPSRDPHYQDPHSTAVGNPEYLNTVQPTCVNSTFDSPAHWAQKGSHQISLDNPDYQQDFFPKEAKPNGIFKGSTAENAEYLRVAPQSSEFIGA
Procedure, shortened: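 EGFR kinase from A-431 cells; substrate [γ33-P]ATP plus poly GAT (0.48 mg/mL); PD 153035 reference; product measured by liquid scintillation; compounds at 10 µM.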

Rattus norvegicus [10] = species on record: Rattus norvegicus; assay: Inhibition of rat recombinant MAPK at 10 uM by liquid scintillation counting in presence of [33gammaP]ATP
Procedure, shortened: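 Rat recombinant ERK42 MAP kinase expressed in E. coli; [γ33-P]ATP with MBP (0.5 mg/mL); staurosporine reference; liquid scintillation read-out; 10 µM compound.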

[11] = biological target: Glutamate NMDA receptor (Rattus norvegicus) (UniProt P35439+Q00959+Q00960+Q00961+Q62645+Q8VHN2+Q9R1M7); assay: Displacement of [3H]CGP39653 from NMDA receptor in rat cerebral cortex at 10 uM; format: tissue-based
Rattus norvegicus [12] = species on record: Rattus norvegicus; assay: Displacement of [3H]cystisine from alpha-BGTX insensitive nicotinic acetylcholine receptor in rat cerebral cortex at 10 uM; format: tissue-based
[13] = system: 5-HT (non-selective) serotonin receptor (Rattus norvegicus); assay: Inhibition of [3H]serotonine binding to non-selective 5-HT serotoninergic receptor in rat cerebral cortex at 10 uM
[14] = biological target: Insulin receptor (Homo sapiens) (UniProt P06213); assay: Inhibition of human recombinant IR at 10 uM by liquid scintillation counting in presence of [33gammaP]ATP
Sequence of Insulin receptor (Homo sapiens) (P06213 28-758 limits assumed): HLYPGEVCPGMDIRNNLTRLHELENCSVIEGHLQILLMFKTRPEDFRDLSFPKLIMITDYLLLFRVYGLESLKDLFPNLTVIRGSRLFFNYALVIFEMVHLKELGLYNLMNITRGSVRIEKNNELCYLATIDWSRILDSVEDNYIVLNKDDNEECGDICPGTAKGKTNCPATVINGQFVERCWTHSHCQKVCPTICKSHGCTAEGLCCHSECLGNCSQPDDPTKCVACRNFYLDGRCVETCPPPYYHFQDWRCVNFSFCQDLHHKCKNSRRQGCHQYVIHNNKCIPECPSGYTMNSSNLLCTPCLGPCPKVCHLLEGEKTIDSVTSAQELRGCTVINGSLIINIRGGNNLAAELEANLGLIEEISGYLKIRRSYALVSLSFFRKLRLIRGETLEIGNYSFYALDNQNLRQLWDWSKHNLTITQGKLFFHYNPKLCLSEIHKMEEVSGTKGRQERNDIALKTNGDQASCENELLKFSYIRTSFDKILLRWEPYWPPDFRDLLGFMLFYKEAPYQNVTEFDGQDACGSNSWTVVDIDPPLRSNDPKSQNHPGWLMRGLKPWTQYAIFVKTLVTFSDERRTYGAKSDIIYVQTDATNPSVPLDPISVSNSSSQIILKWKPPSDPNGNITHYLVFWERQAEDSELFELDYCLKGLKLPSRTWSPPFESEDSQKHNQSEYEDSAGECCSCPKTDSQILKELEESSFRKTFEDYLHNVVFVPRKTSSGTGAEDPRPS
Sequence of Insulin receptor (Homo sapiens) (P06213 763-1382 limits assumed): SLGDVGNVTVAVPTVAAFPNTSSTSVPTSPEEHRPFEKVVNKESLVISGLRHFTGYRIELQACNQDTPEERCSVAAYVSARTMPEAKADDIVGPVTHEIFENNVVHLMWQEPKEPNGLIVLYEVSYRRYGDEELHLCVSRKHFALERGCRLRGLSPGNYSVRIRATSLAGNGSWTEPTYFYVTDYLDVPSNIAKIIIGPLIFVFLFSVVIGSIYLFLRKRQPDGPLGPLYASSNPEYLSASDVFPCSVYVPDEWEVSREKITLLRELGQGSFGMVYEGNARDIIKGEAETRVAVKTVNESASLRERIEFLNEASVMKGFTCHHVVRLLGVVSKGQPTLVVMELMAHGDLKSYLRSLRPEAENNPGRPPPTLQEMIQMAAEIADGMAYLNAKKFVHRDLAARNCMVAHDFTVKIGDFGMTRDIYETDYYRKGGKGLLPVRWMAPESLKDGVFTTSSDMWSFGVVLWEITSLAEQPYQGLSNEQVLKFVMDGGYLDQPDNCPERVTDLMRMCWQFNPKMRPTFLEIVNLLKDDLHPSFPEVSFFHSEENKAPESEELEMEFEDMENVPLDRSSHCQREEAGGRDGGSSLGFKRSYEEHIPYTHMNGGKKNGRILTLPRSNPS
Procedure, shortened: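 Human recombinant insulin receptor kinase; [γ33-P]ATP plus poly GT (0.03 mg/mL); staurosporine reference; liquid scintillation detection; 10 µM compound.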

[15] = biological target: T1, Alpha-2A adrenergic receptor (Rattus norvegicus) (UniProt P22909); assay: Displacement of [3H]RX821002 from alpha2 adrenoceptor in rat cerebral cortex at 10 uM; format: tissue-based
T1 sequence (whole entry): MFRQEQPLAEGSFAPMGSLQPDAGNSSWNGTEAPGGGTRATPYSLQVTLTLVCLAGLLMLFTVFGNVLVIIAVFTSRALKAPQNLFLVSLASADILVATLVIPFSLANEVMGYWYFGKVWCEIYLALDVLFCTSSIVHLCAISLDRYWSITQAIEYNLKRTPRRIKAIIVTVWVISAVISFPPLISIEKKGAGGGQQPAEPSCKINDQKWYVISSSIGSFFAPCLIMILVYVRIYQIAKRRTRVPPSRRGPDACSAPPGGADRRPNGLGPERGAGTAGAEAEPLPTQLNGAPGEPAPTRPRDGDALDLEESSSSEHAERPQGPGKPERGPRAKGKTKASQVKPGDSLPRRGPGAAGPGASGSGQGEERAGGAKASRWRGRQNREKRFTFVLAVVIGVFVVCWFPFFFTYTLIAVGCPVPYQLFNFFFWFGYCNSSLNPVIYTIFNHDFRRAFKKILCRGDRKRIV
Procedure, shortened: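 Rat cerebral cortex source; [3H]RX 821002 ligand at 0.5 nM; yohimbine as reference compound; non-selective alpha-2 site.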

[16] = biological target: Dual specificity mitogen-activated protein kinase kinase 1 (Oryctolagus cuniculus) (UniProt P29678); assay: Inhibition of rabbit recombinant MEK1 expressed in Escherichia coli at 10 uM by liquid scintillation counting in presence of [33gammaP]ATP
Sequence of Dual specificity mitogen-activated protein kinase kinase 1 (Oryctolagus cuniculus) (P29678 whole entry): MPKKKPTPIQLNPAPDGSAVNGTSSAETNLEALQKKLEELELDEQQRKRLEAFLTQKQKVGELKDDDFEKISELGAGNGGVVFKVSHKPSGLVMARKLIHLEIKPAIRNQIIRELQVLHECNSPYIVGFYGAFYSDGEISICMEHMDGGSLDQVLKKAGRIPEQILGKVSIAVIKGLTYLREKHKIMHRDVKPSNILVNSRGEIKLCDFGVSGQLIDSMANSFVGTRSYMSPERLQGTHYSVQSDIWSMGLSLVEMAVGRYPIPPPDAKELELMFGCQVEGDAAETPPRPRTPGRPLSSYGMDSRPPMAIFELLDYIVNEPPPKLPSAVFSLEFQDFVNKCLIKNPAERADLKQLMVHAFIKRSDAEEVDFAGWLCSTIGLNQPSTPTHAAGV
Procedure, shortened: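 Rabbit recombinant MEK1 from E. coli; ATP plus unactivated MAP kinase (0.01 mg/mL) as substrate; staurosporine reference; liquid scintillation detection; 10 µM.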

Rattus norvegicus [17] = species on record: Rattus norvegicus; assay: Displacement of [3H]cystisine from alpha-BGTX sensitive nicotinic acetylcholine receptor in rat cerebral cortex; format: tissue-based; parameters: concentration or dose not given beside the values; details: concentration not given here
[18] = biological target: Glycogen synthase kinase-3 beta (Mus musculus) (UniProt Q9WV60); assay: Inhibition of GSK-3-beta-mediated tau phosphorylation in mouse granule cerebellar neurons cells after 16 hrs by Western blot
Procedure, shortened: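 Cerebellar granule neurons from P6 mice, plated on poly-L-lysine and grown 48 h in serum-free neurobasal/B-27 with 12.5 mM KCl; compounds 0.5–25 µM; LiCl 10 mM positive control with excess myo-inositol; lysates blotted with PHF-1 and Tau-1, normalised to β-actin, densitometry; mean of three experiments, control = 100 r.u.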

Sequence of Glycogen synthase kinase-3 beta (P49841 whole entry): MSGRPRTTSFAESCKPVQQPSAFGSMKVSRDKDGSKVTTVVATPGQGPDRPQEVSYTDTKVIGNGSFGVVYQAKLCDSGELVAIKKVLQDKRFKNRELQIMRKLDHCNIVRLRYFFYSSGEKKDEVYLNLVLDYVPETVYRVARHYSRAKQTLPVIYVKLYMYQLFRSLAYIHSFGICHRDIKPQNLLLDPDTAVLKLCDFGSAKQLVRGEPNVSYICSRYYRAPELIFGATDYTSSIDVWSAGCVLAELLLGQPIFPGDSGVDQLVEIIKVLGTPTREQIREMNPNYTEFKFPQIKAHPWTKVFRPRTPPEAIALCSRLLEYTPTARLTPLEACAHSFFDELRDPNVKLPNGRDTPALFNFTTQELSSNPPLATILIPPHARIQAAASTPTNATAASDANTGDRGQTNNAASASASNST

SMILES: COc1cc2c(cc1OC)C(=O)CC2
- IC50 [1]: > 100 µM

SMILES: CCOC(=O)c1sc(SC(C)=O)cc1O
- IC50 [1]: 25 µM

SMILES: CC(N)Cc1cc(Cl)cs1 (stereo unspecified)
- IC50 [1]: > 100 µM

SMILES: OC(CCl)c1sc(Br)c(Br)c1Br (stereo unspecified)
- IC50 [1]: 75 µM

SMILES: O=Nn1c2ccccc2c2cc(Cl)ccc21
- IC50 [1]: > 100 µM

SMILES: CCOC(=O)c1ccccc1 [ETHYL BENZOATE]
- IC50 [1]: > 100 µM

SMILES: c1ccc(-c2nc(-c3ccccc3)n(-c3ccccc3)n2)cc1
- IC50 [1]: > 100 µM

SMILES: O=C(CCCCl)c1cc(Cl)sc1Cl
- IC50 [1]: > 100 µM

SMILES: O=C(CCCCl)c1ccc(Br)s1
- IC50 [1]: > 100 µM

SMILES: O=C(CCCCl)c1ccc(Cl)s1
- IC50 [1]: > 100 µM

SMILES: CC(=O)c1ccc(Cl)cc1
- IC50 [1]: > 100 µM

SMILES: O=C(CBr)c1scc(Br)c1Br
- inhibition (Rattus norvegicus [2]): < 10%
- inhibition [3]: < 10%
- inhibition [4]: 66%
- inhibition [5]: < 10%
- inhibition (Bos taurus): < 10%
- inhibition [6]: < 10%
- inhibition [7]: < 10%
- inhibition (Rattus norvegicus [8]): < 10%
- inhibition [9]: 17%
- inhibition (Rattus norvegicus [10]): < 10%
- inhibition [11]: < 10%
- inhibition (Rattus norvegicus [12]): 22%
- inhibition [13]: < 10%
- IC50 [1]: 1 µM
- inhibition [14]: < 10%
- inhibition [15]: < 10%
- inhibition [16]: < 10%
- inhibition (Rattus norvegicus [17]): < 10%

SMILES: O=C(CCl)c1ccc(Br)s1
- inhibition (Rattus norvegicus [2]): 16%
- inhibition [3]: < 10%
- inhibition [4]: 19%
- Activity [18]: Active
- inhibition [5]: < 10%
- inhibition (Bos taurus): < 10%
- inhibition [6]: < 10%
- inhibition [7]: < 10%
- inhibition (Rattus norvegicus [8]): < 10%
- inhibition [9]: < 10%
- inhibition (Rattus norvegicus [10]): < 10%
- inhibition [11]: < 10%
- inhibition (Rattus norvegicus [12]): < 10%
- inhibition [13]: < 10%
- inhibition [14]: < 10%
- inhibition [15]: < 10%
- inhibition [16]: < 10%
- inhibition (Rattus norvegicus [17]): < 10%

SMILES: O=C(CCl)c1ccc(Cl)s1
- inhibition (Rattus norvegicus [2]): < 10%
- inhibition [3]: < 10%
- inhibition [4]: < 10%
- Activity [18]: Active
- inhibition [5]: < 10%
- inhibition (Bos taurus): < 10%
- inhibition [6]: < 10%
- inhibition [7]: < 10%
- inhibition (Rattus norvegicus [8]): 17%
- inhibition [9]: < 10%
- inhibition (Rattus norvegicus [10]): < 10%
- inhibition [11]: < 10%
- inhibition (Rattus norvegicus [12]): < 10%
- inhibition [13]: < 10%
- inhibition [14]: < 10%
- inhibition [15]: < 10%
- inhibition [16]: < 10%
- inhibition (Rattus norvegicus [17]): < 10%

SMILES: N=C(c1ccccc1Cl)c1ccccc1N(NC(=O)c1ccccc1)c1ccccc1
- IC50 [1]: > 100 µM
